Test results taken from ChEMBL document CHEMBL3112447, “Discovery of 1-methyl-1H-imidazole derivatives as potent Jak2 inhibitors” (J Med Chem, 2014).
Activity calls are given as the source filed them. The calls are words filed in the database; no cut-off is given here.

Legend:
[1] = target: Receptor-type tyrosine-protein kinase FLT3 (Homo sapiens, UniProt P36888); assay: Inhibition of human Flt3
Summary of the method: (§1)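 Panel of 82 kinases. Radiometric filter-binding assay with ATP at or near Km. Compound tested at 0.01, 0.10 and 1.0 μM. Values expressed as minimum possible fold selectivity against Jak2.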

Canis familiaris = assay: Oral bioavailability in beagle dog at 10 mg/kg; type: ADME, organism-based, Canis lupus familiaris; conditions: in vivo
Summary of the method: (§2)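 Male beagle dogs. Oral dose 10 mg/kg in 0.1% HPMC, pH 2. IV dose 2.5 mg/kg in 20% TEG/D5W. […] Clearance, Vdss, half-life and oral bioavailability (F%) derived from the plasma profiles.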

[2] = target: Serine/threonine-protein kinase SIK1 (Homo sapiens, UniProt P57059); assay: Inhibition of human SIK; summary of the method: as §1
[3] = target: High affinity nerve growth factor receptor (Homo sapiens, UniProt P04629); assay: Inhibition of human TrkA; summary of the method: as §1
[4] = target: Casein kinase II subunit alpha' (Homo sapiens, UniProt P19784); assay: Inhibition of human CK2alpha2; summary of the method: as §1
[5] = Clearance in Wistar rat at 10 mg/kg, po and 3 mg/kg, iv; type: ADME, organism-based; conditions: in vivo
Summary of the method: (§3)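 Rat pharmacokinetics. Oral dose 10 mg/kg in 0.1% HPMC. IV dose 3 mg/kg in 40% DMA/40% PEG/20% saline. Clearance, half-life, Vdss and oral bioavailability derived from the plasma profiles.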

[6] = Cytotoxicity against mouse BA/F3 cells expressing TEL-Tyk2 after 72 hrs by MTS assay; type: functional; conditions: BaF3, 72 h
Summary of the method: (§4)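 BaF3 cells transfected with the kinase domain of Jak1, Jak3 or Tyk2 (TEL fusions). Growth inhibition measured as the counter-screen for cellular selectivity.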

Mus musculus [7] = assay: In vivo inhibition of Jak2 in mouse transfected with mouse BA/F3 cells expressing TEL-Jak2 assessed as inhibition of STAT5 phosphorylation at 10 mg/kg, po after 6 hrs by Western blotting analysis; type: functional, organism-based; parameters: dose 10 mg/kg; conditions: BaF3
Summary of the method: (§5)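 Mice bearing BaF3 TEL-JAK2 cells given a single oral dose of 3, 5 or 10 mg/kg and sacrificed at various times after dosing. Spleen lysates probed for phospho-STAT5 and total STAT5 by Western blot, and pSTAT5 inhibition assessed.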

[8] = target: ALK tyrosine kinase receptor (Homo sapiens, UniProt Q9UM73); assay: Inhibition of human ALK; summary of the method: as §1
Mus musculus [9] = assay: In vivo inhibition of Jak2 in mouse transfected with mouse BA/F3 cells expressing TEL-Jak2 assessed as inhibition of STAT5 phosphorylation at 3 to 10 mg/kg, po by Western blotting analysis; type: functional, organism-based; conditions: BaF3, TDE = time-dependent effect; summary of the method: as §5
[10] = target: Protein kinase C zeta type (Homo sapiens, UniProt Q05513); assay: Inhibition of human PKCzeta; summary of the method: as §1
Mus musculus [11] = assay: In vivo inhibition of Jak2 in mouse transfected with mouse BA/F3 cells expressing TEL-Jak2 assessed as inhibition of STAT5 phosphorylation at 3 mg/kg, po after 6 hrs by Western blotting analysis; type: functional; conditions: BaF3, 6 h; summary of the method: as §5
Mus musculus [12] = assay: In vivo inhibition of Jak2 in mouse transfected with mouse BA/F3 cells expressing TEL-Jak2 assessed as inhibition of STAT5 phosphorylation at 10 mg/kg, po after 12 hrs by Western blotting analysis; type: functional; conditions: BaF3, 12 h; summary of the method: as §5
[13] = Antitumor activity against human UKE1 cells xenografted in SCID mouse assessed as tumor growth inhibition at 10 mg/kg, po bid administered for 14 days measured on day 28; type: functional; conditions: read-out: TGI
Summary of the method: (§6)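 UKE-1 cells mixed with matrigel implanted subcutaneously in female SCID mice. On day 15, mice randomized at a mean tumor volume of about 150 mm³. Oral gavage twice daily at 3 or 10 mg/kg, or vehicle, for 14 days. Tumor volume and body weight tracked through the dosing phase.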

[14] = target: Tyrosine-protein kinase ABL1 (Homo sapiens, UniProt P00519); assay: Inhibition of human Abl; summary of the method: as §1
[15] = Cytotoxicity against mouse BA/F3 cells expressing TEL-Jak3 after 72 hrs by MTS assay; type: functional; conditions: BaF3, 72 h; summary of the method: as §4
[16] = Volume of distribution at steady state in beagle dog at 2.5 mg/kg, iv; type: ADME, organism-based, Canis lupus familiaris; parameters: dose 2.5 mg/kg, route intravenous; conditions: in vivo, read-out: Vdss; summary of the method: as §2
UKE1 = assay: Antitumor activity against human UKE1 cells xenografted in po dosed SCID mouse assessed as tumor growth inhibition administered bid for 14 days; type: functional, organism-based; summary of the method: as §6
[17] = Oral bioavailability in Wistar rat at 10 mg/kg; type: ADME, organism-based; conditions: in vivo; summary of the method: as §3
[18] = target: T1, Tyrosine-protein kinase JAK3 (Homo sapiens, UniProt P52333); assay: Inhibition of Jak3 (unknown origin)
T1 sequence (P52333 whole entry): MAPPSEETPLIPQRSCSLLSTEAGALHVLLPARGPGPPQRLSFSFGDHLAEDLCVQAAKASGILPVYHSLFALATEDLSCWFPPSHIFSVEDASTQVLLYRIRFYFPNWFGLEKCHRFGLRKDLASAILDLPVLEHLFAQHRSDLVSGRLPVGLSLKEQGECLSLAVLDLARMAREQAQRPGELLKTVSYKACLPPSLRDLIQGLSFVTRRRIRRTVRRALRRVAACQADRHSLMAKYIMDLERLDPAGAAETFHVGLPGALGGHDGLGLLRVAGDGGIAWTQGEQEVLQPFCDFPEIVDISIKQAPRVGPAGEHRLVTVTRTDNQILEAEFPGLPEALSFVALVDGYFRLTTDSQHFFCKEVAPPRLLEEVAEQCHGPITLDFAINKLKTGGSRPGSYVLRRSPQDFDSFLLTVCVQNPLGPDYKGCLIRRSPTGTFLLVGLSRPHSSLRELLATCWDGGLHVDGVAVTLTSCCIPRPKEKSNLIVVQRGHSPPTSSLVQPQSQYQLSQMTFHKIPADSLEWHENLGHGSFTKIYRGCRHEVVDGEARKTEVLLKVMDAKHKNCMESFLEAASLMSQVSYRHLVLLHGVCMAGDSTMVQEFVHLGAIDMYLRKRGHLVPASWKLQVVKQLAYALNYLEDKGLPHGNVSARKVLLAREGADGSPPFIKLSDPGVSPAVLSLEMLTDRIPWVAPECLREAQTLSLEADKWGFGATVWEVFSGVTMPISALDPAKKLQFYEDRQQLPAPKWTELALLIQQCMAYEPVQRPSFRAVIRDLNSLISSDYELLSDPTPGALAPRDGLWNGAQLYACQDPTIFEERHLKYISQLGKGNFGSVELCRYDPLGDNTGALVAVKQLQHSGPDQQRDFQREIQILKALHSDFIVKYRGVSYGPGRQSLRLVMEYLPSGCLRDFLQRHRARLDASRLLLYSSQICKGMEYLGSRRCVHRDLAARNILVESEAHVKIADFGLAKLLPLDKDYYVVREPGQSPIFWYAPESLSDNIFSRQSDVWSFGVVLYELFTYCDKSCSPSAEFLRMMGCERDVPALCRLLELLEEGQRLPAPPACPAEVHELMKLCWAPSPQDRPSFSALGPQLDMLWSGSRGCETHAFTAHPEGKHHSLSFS

[19] = Volume of distribution at steady state in Wistar rat at 10 mg/kg, po and 3 mg/kg, iv; type: ADME, organism-based; conditions: in vivo, read-out: Vdss; summary of the method: as §3
[20] = target: Fibroblast growth factor receptor 1 (Homo sapiens, UniProt P11362); assay: Inhibition of human FGFR1; summary of the method: as §1
Sequence of Fibroblast growth factor receptor 1 (P11362 whole entry): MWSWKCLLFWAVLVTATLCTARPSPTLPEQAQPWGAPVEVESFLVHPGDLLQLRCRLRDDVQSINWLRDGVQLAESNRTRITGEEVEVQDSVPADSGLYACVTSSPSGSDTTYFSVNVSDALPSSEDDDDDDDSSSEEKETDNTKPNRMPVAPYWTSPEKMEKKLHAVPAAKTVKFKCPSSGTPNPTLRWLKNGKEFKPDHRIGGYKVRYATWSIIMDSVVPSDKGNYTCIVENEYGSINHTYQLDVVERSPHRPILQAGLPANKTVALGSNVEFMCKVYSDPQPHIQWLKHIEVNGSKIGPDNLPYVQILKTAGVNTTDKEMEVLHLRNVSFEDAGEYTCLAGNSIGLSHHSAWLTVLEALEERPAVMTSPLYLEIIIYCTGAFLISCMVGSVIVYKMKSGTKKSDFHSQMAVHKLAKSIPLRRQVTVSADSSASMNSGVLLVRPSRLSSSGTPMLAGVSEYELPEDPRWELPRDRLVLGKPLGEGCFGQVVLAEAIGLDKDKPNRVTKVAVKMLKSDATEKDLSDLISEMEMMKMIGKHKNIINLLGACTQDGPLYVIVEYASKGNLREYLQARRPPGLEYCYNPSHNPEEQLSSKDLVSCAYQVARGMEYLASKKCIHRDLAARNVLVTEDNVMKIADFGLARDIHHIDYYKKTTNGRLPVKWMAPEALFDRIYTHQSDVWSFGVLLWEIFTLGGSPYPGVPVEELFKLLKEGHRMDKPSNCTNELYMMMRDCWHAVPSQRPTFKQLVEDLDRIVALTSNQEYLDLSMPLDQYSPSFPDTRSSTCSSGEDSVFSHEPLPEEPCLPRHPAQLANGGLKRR

Sequence of ALK tyrosine kinase receptor (Q9UM73 whole entry): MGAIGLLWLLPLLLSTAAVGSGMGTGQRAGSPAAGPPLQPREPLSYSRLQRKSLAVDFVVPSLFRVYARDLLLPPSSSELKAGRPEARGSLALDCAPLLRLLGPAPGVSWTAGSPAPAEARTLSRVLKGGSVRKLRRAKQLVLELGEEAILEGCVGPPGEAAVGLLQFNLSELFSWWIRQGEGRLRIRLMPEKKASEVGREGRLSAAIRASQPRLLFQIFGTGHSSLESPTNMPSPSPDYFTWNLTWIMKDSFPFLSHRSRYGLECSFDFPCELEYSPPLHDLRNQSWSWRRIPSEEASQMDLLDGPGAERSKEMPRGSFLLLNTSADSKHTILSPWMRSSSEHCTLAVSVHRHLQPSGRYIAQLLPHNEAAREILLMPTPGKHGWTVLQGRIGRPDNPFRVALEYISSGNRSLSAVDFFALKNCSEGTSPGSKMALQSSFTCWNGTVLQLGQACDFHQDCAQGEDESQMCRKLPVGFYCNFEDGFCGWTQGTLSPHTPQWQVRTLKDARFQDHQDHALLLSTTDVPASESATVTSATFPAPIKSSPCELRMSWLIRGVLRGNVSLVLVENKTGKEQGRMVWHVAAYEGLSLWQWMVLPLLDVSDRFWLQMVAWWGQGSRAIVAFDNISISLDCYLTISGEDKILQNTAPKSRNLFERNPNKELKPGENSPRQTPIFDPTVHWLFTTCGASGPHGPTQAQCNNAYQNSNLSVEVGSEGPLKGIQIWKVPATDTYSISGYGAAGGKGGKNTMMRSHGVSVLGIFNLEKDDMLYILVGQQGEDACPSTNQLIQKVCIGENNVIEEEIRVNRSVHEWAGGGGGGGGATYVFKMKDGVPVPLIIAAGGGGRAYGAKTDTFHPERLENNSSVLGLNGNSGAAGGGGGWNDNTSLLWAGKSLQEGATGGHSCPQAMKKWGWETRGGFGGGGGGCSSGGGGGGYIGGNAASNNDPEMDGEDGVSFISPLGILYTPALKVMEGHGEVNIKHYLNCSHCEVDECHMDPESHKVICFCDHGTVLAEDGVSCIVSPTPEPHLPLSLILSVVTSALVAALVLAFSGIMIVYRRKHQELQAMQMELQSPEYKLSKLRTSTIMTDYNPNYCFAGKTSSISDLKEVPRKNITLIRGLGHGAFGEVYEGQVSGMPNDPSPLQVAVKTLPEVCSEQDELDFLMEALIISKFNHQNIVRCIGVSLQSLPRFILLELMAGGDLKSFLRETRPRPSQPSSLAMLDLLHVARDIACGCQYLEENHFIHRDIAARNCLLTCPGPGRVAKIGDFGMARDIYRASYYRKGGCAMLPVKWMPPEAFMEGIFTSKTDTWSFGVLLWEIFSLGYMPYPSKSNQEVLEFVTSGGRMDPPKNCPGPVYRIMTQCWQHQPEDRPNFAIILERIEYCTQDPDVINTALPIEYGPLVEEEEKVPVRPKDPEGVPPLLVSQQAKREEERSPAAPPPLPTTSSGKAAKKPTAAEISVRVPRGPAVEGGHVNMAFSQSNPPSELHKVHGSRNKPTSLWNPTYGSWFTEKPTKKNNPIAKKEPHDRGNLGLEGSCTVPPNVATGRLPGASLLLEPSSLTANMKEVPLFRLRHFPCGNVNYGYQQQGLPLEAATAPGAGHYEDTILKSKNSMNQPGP
Sequence of Serine/threonine-protein kinase SIK1 (P57059 whole entry): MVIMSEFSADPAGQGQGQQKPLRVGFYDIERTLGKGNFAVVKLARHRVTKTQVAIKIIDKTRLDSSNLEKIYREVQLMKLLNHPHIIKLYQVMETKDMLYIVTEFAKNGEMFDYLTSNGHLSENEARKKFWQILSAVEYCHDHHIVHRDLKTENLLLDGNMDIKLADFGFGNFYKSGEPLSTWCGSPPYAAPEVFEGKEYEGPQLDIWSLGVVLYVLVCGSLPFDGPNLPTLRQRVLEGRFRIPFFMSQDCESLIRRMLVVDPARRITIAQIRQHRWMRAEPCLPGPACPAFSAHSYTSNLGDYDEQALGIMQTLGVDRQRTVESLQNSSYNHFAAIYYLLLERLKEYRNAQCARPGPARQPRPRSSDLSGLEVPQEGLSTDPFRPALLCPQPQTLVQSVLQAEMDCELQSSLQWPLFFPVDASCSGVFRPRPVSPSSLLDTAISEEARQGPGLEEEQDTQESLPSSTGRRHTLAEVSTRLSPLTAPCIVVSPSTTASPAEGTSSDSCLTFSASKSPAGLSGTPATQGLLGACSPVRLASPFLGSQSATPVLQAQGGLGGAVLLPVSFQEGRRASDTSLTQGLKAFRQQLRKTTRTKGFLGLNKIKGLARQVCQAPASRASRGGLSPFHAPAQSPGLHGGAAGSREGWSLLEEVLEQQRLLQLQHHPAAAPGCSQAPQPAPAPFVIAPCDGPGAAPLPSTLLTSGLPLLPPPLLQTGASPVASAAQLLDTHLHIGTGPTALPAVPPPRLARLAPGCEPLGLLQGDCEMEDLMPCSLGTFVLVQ
Sequence of Receptor-type tyrosine-protein kinase FLT3 (P36888 whole entry): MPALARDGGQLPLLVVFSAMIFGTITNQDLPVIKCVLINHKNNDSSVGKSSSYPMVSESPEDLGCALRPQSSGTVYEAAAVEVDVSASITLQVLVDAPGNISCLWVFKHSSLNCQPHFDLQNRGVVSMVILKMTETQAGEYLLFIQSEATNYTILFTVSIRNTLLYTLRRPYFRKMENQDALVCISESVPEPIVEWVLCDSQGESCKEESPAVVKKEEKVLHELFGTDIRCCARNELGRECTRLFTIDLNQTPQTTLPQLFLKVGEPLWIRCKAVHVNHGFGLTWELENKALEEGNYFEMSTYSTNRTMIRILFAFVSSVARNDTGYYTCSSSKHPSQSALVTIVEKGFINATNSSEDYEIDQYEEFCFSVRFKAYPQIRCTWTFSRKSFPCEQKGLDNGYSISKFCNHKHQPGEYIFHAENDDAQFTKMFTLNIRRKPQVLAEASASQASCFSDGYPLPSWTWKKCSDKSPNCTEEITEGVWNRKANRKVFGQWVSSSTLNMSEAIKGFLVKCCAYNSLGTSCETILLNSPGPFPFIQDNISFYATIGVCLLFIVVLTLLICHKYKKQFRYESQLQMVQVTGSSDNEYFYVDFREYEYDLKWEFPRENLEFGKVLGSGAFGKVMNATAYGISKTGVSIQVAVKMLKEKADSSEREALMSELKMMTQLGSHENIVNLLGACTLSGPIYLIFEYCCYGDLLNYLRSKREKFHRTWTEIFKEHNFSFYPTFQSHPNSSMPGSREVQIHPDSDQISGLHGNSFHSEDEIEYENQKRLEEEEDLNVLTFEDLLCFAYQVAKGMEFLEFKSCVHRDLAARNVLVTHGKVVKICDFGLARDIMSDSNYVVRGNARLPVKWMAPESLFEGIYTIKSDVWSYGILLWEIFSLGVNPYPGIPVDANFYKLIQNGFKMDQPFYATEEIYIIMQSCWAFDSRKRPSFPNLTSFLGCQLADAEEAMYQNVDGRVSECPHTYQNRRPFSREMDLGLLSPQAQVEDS
Sequence of Protein kinase C zeta type (Q05513 whole entry): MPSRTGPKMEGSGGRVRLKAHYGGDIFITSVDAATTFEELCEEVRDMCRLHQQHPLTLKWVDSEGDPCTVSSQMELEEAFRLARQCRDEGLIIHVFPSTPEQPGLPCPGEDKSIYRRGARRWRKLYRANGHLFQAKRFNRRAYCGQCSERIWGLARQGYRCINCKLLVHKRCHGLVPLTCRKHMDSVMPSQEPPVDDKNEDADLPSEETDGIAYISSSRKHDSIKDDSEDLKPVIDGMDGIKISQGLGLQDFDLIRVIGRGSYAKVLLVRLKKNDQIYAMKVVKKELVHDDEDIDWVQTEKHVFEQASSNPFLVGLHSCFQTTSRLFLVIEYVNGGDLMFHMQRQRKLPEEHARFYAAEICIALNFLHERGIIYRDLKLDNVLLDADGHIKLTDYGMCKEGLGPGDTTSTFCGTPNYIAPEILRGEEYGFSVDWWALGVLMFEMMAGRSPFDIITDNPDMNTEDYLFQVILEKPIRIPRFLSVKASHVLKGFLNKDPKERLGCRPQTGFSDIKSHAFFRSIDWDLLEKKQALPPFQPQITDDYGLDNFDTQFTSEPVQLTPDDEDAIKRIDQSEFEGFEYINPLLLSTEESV

- IC50 [1]: 45 nM
- F (Canis familiaris): 64%
- IC50 [2]: 190 nM
- IC50 [3]: 35 nM
- IC50 [4]: 2.7 nM
- clearance [5]: 36 mL/min/kg
- IC50 [8]: 50 nM
- IC50 [10]: 200 nM
- IC50 [14]: 25 nM
- Vd [16]: 1.9 L/kg
- bioavailability [17]: 64%
- IC50 [18]: 220 nM
- Vd [19]: 2.2 L/kg
- IC50 [20]: 50 nM
SMILES: C[C@H](Nc1nc(Nc2cn(C)cn2)c2cc[nH]c2n1)c1ncc(F)cn1
- GI50 [6]: 760 nM
- inhibition (Mus musculus [7]): Active
- inhibition (Mus musculus [9]): tde
- inhibition in vivo at 3 mg/kg (Mus musculus [11]): 80%
- inhibition in vivo at 10 mg/kg (Mus musculus [12]): 50%
- inhibition in vivo at 10 mg/kg [13]: 77%
- GI50 [15]: 1800 nM
- TGI (UKE1): Dose-dependent effect
